Data on one compound can be found in ChEMBL document CHEMBL1155362, “Synthesis, characterization and derivatization of some novel types of mono- and bis-imidazolidineiminothiones and imidazolidineiminodithiones with antitumor, antiviral, antibacterial and antifungal activities--part I” (Eur J Med Chem, 2009).

The subject of one experiment is Coxsackievirus B4. Nature of the experiment: Antiviral activity against Coxsackievirus B4 infected african green monkey Vero cells at 10^-2 dilution of 5 mg/ml by plaque formation assay. In kind it is functional. In short, it runs like this:
(§1)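 Compound dilutions prepared from a 5 mg/mL DMSO stock, using the maximum non-toxic dilution for Vero cells over 3 days; 0.1 mL virus (10³) mixed with 0.1 mL compound for 1 h at room temperature; mixture inoculated onto washed Vero monolayers in 12-well plates and adsorbed at 37 °C; 2× MEM/agarose overlay applied; read-out % reduction in plaque count versus untreated virus control.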

The subject of a further experiment is Hepatovirus A. Nature of the experiment: Antiviral activity against HAV infected african green monkey Vero cells at 10^-2 dilution of 5 mg/ml by plaque formation assay. The class given is functional. In short, it runs like this: as §1
A further experiment has as its system Aspergillus niger. In words: Antifungal activity against Aspergillus niger IMI 31726 at 1 mg/ml by agar disk diffusion assay. The class given is functional. The settings on record: read-out: DIZ. In general terms: Agar diffusion results depend on both activity and mobility in agar.
A further experiment has as its system Escherichia coli. Nature of the experiment: Antibacterial activity against Escherichia coli NCTC 10416 at 1 mg/ml by agar disk diffusion assay. In kind it is functional. Particulars: read-out: DIZ.
A further experiment has as its system Bacillus subtilis. In words: Antibacterial activity against Bacillus subtilis NCTC 1040 at 1 mg/ml by agar disk diffusion assay. The class given is functional. The settings on record: read-out: DIZ.
A further experiment relates to Candida albicans. Nature of the experiment: Antifungal activity against Candida albicans IMRU 3669 at 1 mg/ml by agar disk diffusion assay. The class given is functional. Particulars: read-out: DIZ. The essentials:
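Fungi maintained on Czapek's Dox agar; agar well diffusion with 1 cm wells and […] of each concentration (1, 2.5, 5 mg/mL) in DMF; inhibition zone diameter measured.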

A further experiment has as its system Human alphaherpesvirus 1. Nature of the experiment: Antiviral activity against HSV1 infected african green monkey Vero cells at 10^-2 dilution of 5 mg/ml by plaque formation assay. The class given is functional. In short, it runs like this: as §1
A further experiment concerns Salmonella typhi. Nature of the experiment: Antibacterial activity against Salmonella typhi NCIMB 9331 at 1 mg/ml by agar disk diffusion assay. The class given is functional, Salmonella enterica subsp. enterica serovar Typhi. Particulars: Salmonella enterica, read-out: DIZ.
Another experiment concerns Staphylococcus aureus. In words: Antibacterial activity against Staphylococcus aureus NCTC 7447 at 1 mg/ml by agar disk diffusion assay. The class given is functional. Particulars: read-out: DIZ.

Calls of active or inactive are those of the source. The rule behind the calls is not given here.

With `O=C1C(=S)N(c2ccc(Br)cc2)C(=O)N1c1ccc2c(c1)Cc1ccccc1-2`, the outcome in the experiment on Coxsackievirus B4 and in the experiment with Hepatovirus A was inactive. In addition, the zone of inhibition at 1000 µg/mL is 13 mm with Aspergillus niger; 11 mm in the experiment with Escherichia coli; 14 mm in the experiment with Bacillus subtilis; 13 mm with Candida albicans; 12 mm in the experiment on Salmonella typhi; 13 mm in the experiment on Staphylococcus aureus. Further, the Activity in the experiment with Human alphaherpesvirus 1 amounted to 40%.
